Experimental data as given in the array DNA melting data of Ke et al. (doi:10.1101/2024.01.08.574731).

What was measured:
[1] = folding enthalpy; higher = less favourable; fluorescence melt of hairpins on a sequencing array, two-state fit; conditions: sodium 0.088 M
Outline: (§1)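 Melting temperature and folding enthalpy were obtained by bootstrapped two-state fitting. Fits used Cy3 fluorescence of library hairpins with annealed Cy3 and quencher oligos on a sequenced MiSeq flow cell, imaged in 50 mM Na-HEPES pH 8.0, 25 mM NaCl in 2.5 °C steps up to 60 °C and normalised to pre-quench Cy3 and control constructs. Four replicates were combined by inverse-variance weighting, and fitted temperatures were raised by 9.35 °C to match UV melts.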

[2] = melting temperature; fluorescence melt of hairpins on a sequencing array, two-state fit, raised by 9.35 °C to match UV melts; conditions: sodium 0.088 M
Outline: as §1

Question: For GAGTACGGAAACGTGTTC ((..(((....)))..)), which folding enthalpy [1] is on record?
Answer: -10.5 kcal/mol

Question: What about the Tm [2] of the same sequence?
Answer: 22.2 °C

Question: With GCTAGGCGAAAGCCGTGC ((..(((....)))..)) as the sequence, how does the folding enthalpy [1] read?
Answer: -13.9 kcal/mol

Question: What about the Tm [2] of the same sequence?
Answer: 57.7 °C

Question: Which results are given for GGAGTGCGAAAGCAGTCC (((.(((....))).)))?
Answer: folding enthalpy [1]: -30.1 kcal/mol; Tm [2]: 65.8 °C

Question: What does the source list for GCGCAGCGAAAGCTCGGC ((..(((....)))..))?
Answer: folding enthalpy [1]: -7.59 kcal/mol; Tm [2]: 40.3 °C

Question: For GGCGTCGGAAACGACACC ((.((((....)))).)), which folding enthalpy [1] is on record?
Answer: -30.1 kcal/mol

Question: And the Tm [2]?
Answer: 53.9 °C

Question: What does the source list for GTAGTGCGAAAGCATAC (((.(((....))))))?
Answer: folding enthalpy [1]: -12.6 kcal/mol; Tm [2]: 40.5 °C

Question: For GATCGACATATCGATC ((((((....)))))), which folding enthalpy [1] is on record?
Answer: -43.4 kcal/mol

Question: What about the Tm [2] of the same sequence?
Answer: 51.7 °C

Question: For GATCTAATAATAGATC ((((((....)))))), which folding enthalpy [1] is on record?
Answer: -22 kcal/mol

Question: And the Tm [2]?
Answer: 35.5 °C

Question: For AGATTGAAAAATCT (((((....))))), which folding enthalpy [1] is on record?
Answer: -10.8 kcal/mol

Question: What about the Tm [2] of the same sequence?
Answer: 28.9 °C

Question: With GTCGACTCGAAAGAGGAC (((..(((....)))))) as the sequence, how does the folding enthalpy [1] read?
Answer: -16.9 kcal/mol

Question: And the Tm [2]?
Answer: 35.6 °C

Question: Which folding enthalpy [1] does the source give for GTGCTCGAAAGAGGCCAC ((((((....)))..))) here?
Answer: -16 kcal/mol

Question: And the Tm [2]?
Answer: 35.9 °C

Question: With GCGAGTCCTCGC ((((....)))) as the sequence, how does the folding enthalpy [1] read?
Answer: -30.2 kcal/mol

Question: What about the Tm [2] of the same sequence?
Answer: 56.2 °C

Question: For CACAGGAAACTGTG (((((....))))), which folding enthalpy [1] is on record?
Answer: -21 kcal/mol

Question: What about the Tm [2] of the same sequence?
Answer: 50.2 °C

Question: Which folding enthalpy [1] does the source give for GTGAGATCGAAAGATCAC (((..(((....)))))) here?
Answer: -17.6 kcal/mol

Question: What about the Tm [2] of the same sequence?
Answer: 45.6 °C

Question: Which folding enthalpy [1] does the source give for GACTCTGGAAACAGAGTC (((((((....))))))) here?
Answer: -34.3 kcal/mol

Question: And the Tm [2]?
Answer: 63.9 °C

Question: For GCGGCGCTCCGC ((((....)))), which folding enthalpy [1] is on record?
Answer: -14.3 kcal/mol

Question: And the Tm [2]?
Answer: 63.4 °C

Question: For CGAGCGGAAACGCGGTCG ((((((....)))..))), which folding enthalpy [1] is on record?
Answer: -14.9 kcal/mol

Question: And the Tm [2]?
Answer: 52.8 °C

Question: Which results are given for GAACGAGAAATCGTTC ((((((....))))))?
Answer: folding enthalpy [1]: -31.3 kcal/mol; Tm [2]: 54.5 °C

Question: Which folding enthalpy [1] does the source give for GATCTCCGAAAGGAAATC (((.(((....))).))) here?
Answer: -25.1 kcal/mol

Question: What about the Tm [2] of the same sequence?
Answer: 34.2 °C

Question: Which folding enthalpy [1] does the source give for GTGTAGGGAAACCTATGC (..((((....))))..) here?
Answer: -12.2 kcal/mol

Question: What about the Tm [2] of the same sequence?
Answer: 30.9 °C

Question: Which folding enthalpy [1] does the source give for GCGGGGCGAAAGCGCTGC ((.(.((....)).).)) here?
Answer: -35.9 kcal/mol

Question: And the Tm [2]?
Answer: 66.4 °C

Question: What does the source list for GCCGAAGGAAACTTCGAC (.(((((....))))).)?
Answer: folding enthalpy [1]: -19.8 kcal/mol; Tm [2]: 41 °C

Question: For GATCCTAGGAGGATC ((((((...)))))), which folding enthalpy [1] is on record?
Answer: -35.3 kcal/mol

Question: And the Tm [2]?
Answer: 54.1 °C

Question: With GACTGCGAAAGCATTGTC ((((((....)))..))) as the sequence, how does the folding enthalpy [1] read?
Answer: -10.4 kcal/mol

Question: What about the Tm [2] of the same sequence?
Answer: 42 °C

Question: For GCTTAGCGAAAGCGGAGC (((..((....))..))), which folding enthalpy [1] is on record?
Answer: -16.8 kcal/mol

Question: What about the Tm [2] of the same sequence?
Answer: 58.7 °C

Question: For GGGGGTCGAAAGACACCC (((.(((....))).))), which folding enthalpy [1] is on record?
Answer: -35.5 kcal/mol

Question: And the Tm [2]?
Answer: 67.4 °C

Question: What does the source list for GTCTATGGAAACATAGAC (((((((....)))))))?
Answer: folding enthalpy [1]: -42.7 kcal/mol; Tm [2]: 54.9 °C

Question: Which folding enthalpy [1] does the source give for GCGCACGGAAACGTGCAC (.(((((....))))).) here?
Answer: -10.1 kcal/mol

Question: What about the Tm [2] of the same sequence?
Answer: 52.2 °C

Question: Which folding enthalpy [1] does the source give for GTTTCCGAAAGGAGGAAC ((((((....)))..))) here?
Answer: -9.8 kcal/mol

Question: And the Tm [2]?
Answer: 27.4 °C

Question: With GGGCATGGAAACATGTCC ((.((((....)))).)) as the sequence, how does the folding enthalpy [1] read?
Answer: -43.4 kcal/mol

Question: And the Tm [2]?
Answer: 54.3 °C

Question: What does the source list for GCACTCGAAAGAGATTGC ((((((....)))..)))?
Answer: folding enthalpy [1]: -15.2 kcal/mol; Tm [2]: 34.2 °C

Question: With GCAAAGCGAAAGCGATGC (((..((....))..))) as the sequence, how does the folding enthalpy [1] read?
Answer: -24.4 kcal/mol

Question: What about the Tm [2] of the same sequence?
Answer: 61.7 °C

Question: For GATTTGGGAAACTAAATC (((((.(....).))))), which folding enthalpy [1] is on record?
Answer: -26.6 kcal/mol

Question: What about the Tm [2] of the same sequence?
Answer: 36.6 °C

Question: Which folding enthalpy [1] does the source give for GCTATTGAAAAATAGC ((((((....)))))) here?
Answer: -31.2 kcal/mol

Question: And the Tm [2]?
Answer: 49.5 °C
